{"source": "paper PMC8965017", "about": "(International Journal of Nanomedicine, 2022)", "key": {"MDA-MB-231 cells [1]": {"test_system": "MDA-MB-231 cells", "test": "In vitro cytotoxicity, MTT assay", "format": "cell-based, human", "conditions": "5-100 μM, 24 and 48 h", "summary_of_the_method": "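MDA-MB-231 cells were seeded at 1×10^4 cells/well for 24 h. Medium was then replaced with single drugs, their combination or the nanoparticle formulation at 5, 10, 20, 50, 75 and 100 μM. After 24 or 48 h, MTT was added for 4 h and absorbance was read at 490 nm. Survival was calculated from blank, treated and control OD; mean ± SD, n = 3.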"}, "MDA-MB-231 cells [2]": {"test_system": "MDA-MB-231 cells", "test": "Calcein-AM/PI staining", "format": "cell-based, human", "conditions": "DAS concentration 10 µM, 24 h", "summary_of_the_method": "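MDA-MB-231 cells (RPMI-1640, 10% FBS, 1% penicillin-streptomycin; 37°C, 5% CO2) were seeded at 1×10^4 cells/well and grown overnight. They were then exposed for 24 h to free drugs, their combination or the nanoparticle formulation at a DAS concentration of 10 µM. Cells were stained with calcein-AM/PI at 37°C for 30 min and imaged by fluorescence microscopy.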"}, "In vivo safety": {"test": "In vivo safety", "design": "species or system BALB/c nude mice", "conditions": "after treatment", "summary_of_the_method": "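At the end of treatment, blood from the MDA-MB-231 xenograft-bearing nude mice was assayed for serum AST, ALT, AKP, BUN and creatinine. Major organs (heart, liver, spleen, lung, kidney) were taken for HE staining. Mean ± SD, n = 3.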"}, "[3]": {"test_system": "MDA-MB-231 tumor-bearing mice", "test": "In vivo antitumor efficacy", "design": "species or system BALB/c nude mice", "conditions": "5 mg/kg once every 3 days, 6 times, day 18", "summary_of_the_method": "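Female BALB/c nude mice aged 4–5 weeks carried subcutaneous MDA-MB-231 tumours. At about 100 mm3 they were randomised into 5 groups (n = 6): PBS, single drugs, combination or nanoparticles. From day 0, intravenous doses of 5 mg/kg were given every 3 days, 6 times in total. Tumour length and width were measured by caliper before each dose to calculate volume, and tumours were excised after the last dose.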"}, "MDA-MB-231 cells [4]": {"test_system": "MDA-MB-231 cells", "test": "Cell uptake of C6-labelled micelles", "format": "cell-based, human", "conditions": "MDA-MB-231, 1 h and 4 h", "summary_of_the_method": "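Coumarin 6 was loaded into the polymer micelles by film dispersion. MDA-MB-231 cells were seeded overnight at 1×10^4 cells/well and given free C6 or C6-micelles; one group was pretreated with HA (10 mg/mL) for 0.5 h to block the receptor. After 1 h or 4 h at 37°C, cells were PBS-washed three times, paraformaldehyde-fixed for 10 min, DAPI-stained for 10 min at room temperature and viewed by fluorescence microscopy.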"}}}
{"smiles": "O=C(c1cc(Cc2n[nH]c(=O)c3ccccc23)ccc1F)N1CCN(C(=O)C2CC2)CC1", "note": "[OLA, Olaparib]", "values": [{"measurement": "toxicity to MDA-MB-231 cells (MTT)", "setting": "MDA-MB-231 cells [1]", "value": "low toxicity"}, {"measurement": "live/dead fluorescence (green living, red dead)", "setting": "MDA-MB-231 cells [2]", "value": "no obvious red appearance"}, {"measurement": "serum indicators of liver and renal function (AST, ALT, BUN, CRE) vs normal mice", "setting": "In vivo safety", "value": "significantly increased"}]}
{"smiles": "Cc1nc(Nc2ncc(C(=O)Nc3c(C)cccc3Cl)s2)cc(N2CCN(CCO)CC2)n1", "note": "[DAS, Dasatinib]", "values": [{"measurement": "tumor growth inhibition rate (TGI)", "setting": "[3]", "value": 49.83, "unit": "%"}]}
{"smiles": "CCN(CC)c1ccc2cc(-c3nc4ccccc4s3)c(=O)oc2c1", "note": "[C6, coumarin 6]", "values": [{"measurement": "cellular uptake (green fluorescence of C6)", "setting": "MDA-MB-231 cells [4]", "value": "weak green fluorescence"}]}
